# Data taken from ChEMBL document CHEMBL1933063, “Investigation of chalcones and benzochalcones as inhibitors of breast cancer resistance protein” (Bioorg Med Chem, 2012).
# Activity calls are given as the source filed them. The rule behind the calls is not given here.
# Columns and labels:
# [1] = target: ATP-dependent translocase ABCB1 (Homo sapiens, UniProt P08183); assay: Inhibition of MDR1 in human A2780adr cells assessed as calcein AM accumulation at 10 uM by fluorimetry; assay type: cell-based; conditions: a2780 adr
# In short: (§1)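 Calcein AM accumulation in A2780adr (P-gp) or 2008 MRP1 cells. Cells washed in Krebs-HEPES buffer, about 30,000 per well, preincubated 30 min with compound at 10 µM final. Calcein AM then added. Fluorescence (ex 485, em 520 nm) read every 60 s up to 90 min at 37 °C. Expressed as percent of vehicle control; n = 3.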
# [2] = test system: MCF7/MX; assay: Potentiation of mitoxantrone anticancer activity against human MCF7/MX cells at 3 uM after 72 hrs by MTT assay; assay type: functional, cell-based
# In short: (§2)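 Cells seeded (1250/well MDCK, 10,000/well MCF-7) and left 6 h at 37 °C, 5% CO2. Mitoxantrone or SN-38 dose range added with or without three concentrations of modulator, then 72 h incubation. MTT added for 1 h, cells lysed in DMSO, absorbance read at 544 nm minus 710 nm. EC50 derived; parental cells as controls; three independent experiments.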
# [3] = target: T1, Broad substrate specificity ATP-binding cassette transporter ABCG2 (Homo sapiens, UniProt Q9UNQ0); assay: Inhibition of human BCRP expressed in MDCK2 cells assessed as Hoechst 33342 accumulation preincubated for 30 mins by fluorimetry; assay type: cell-based, MDCK-II; conditions: read-out: IC50
# T1 sequence (Q9UNQ0 whole entry): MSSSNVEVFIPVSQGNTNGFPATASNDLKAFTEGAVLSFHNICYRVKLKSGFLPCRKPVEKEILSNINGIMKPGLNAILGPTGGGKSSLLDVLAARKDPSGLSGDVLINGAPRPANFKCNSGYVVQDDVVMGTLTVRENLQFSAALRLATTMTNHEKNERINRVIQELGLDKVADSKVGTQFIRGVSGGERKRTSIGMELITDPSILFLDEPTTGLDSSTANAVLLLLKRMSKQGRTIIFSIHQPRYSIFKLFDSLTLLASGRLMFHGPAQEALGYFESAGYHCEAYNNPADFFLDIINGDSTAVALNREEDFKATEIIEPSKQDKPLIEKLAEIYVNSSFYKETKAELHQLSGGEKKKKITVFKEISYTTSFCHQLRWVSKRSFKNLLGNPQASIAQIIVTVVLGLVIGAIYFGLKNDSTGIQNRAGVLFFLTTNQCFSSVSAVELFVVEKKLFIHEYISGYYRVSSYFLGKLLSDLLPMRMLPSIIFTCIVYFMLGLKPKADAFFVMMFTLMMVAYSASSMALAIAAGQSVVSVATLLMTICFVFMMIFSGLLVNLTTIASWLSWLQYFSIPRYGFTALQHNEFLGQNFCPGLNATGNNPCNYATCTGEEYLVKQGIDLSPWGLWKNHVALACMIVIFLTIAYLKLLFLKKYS
# In short: (§3)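 Cells washed three times in Krebs-HEPES buffer, about 20,000 per well, preincubated with test compound at varied concentrations for 30 min at 37 °C, 5% CO2. Hoechst 33342 then added (final 1 µM). Fluorescence (ex 355, em 460 nm) read every 60 s up to 120 min at 37 °C. KHB background subtracted, 100–109 min mean plotted, four-parameter logistic fit; ≥3 independent experiments.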
# [4] = test system: MCF7/MX; assay: Potentiation of mitoxantrone anticancer activity against human MCF7/MX cells at 5 uM after 72 hrs by MTT assay; assay type: functional, cell-based; in short: as §2
# [5] = target: Multidrug resistance-associated protein 1 (Homo sapiens, UniProt P33527); assay: Inhibition of MRP1 overexpressed in human 2008 MRP1 cells assessed as calcein AM accumulation at 10 uM by fluorimetry; assay type: cell-based; conditions: human, 2008, 10 µM; in short: as §1
# [6] = target: T1, Broad substrate specificity ATP-binding cassette transporter ABCG2; assay: Inhibition of BCRP in human MCF7/MX cells assessed as Hoechst 33342 accumulation preincubated for 30 mins by Fluorometry; assay type: cell-based; conditions: read-out: IC50; in short: as §3
# [7] = test system: MCF7/MX; assay: Potentiation of mitoxantrone anticancer activity against human MCF7/MX cells at 1 uM after 72 hrs by MTT assay; assay type: functional, cell-based; in short: as §2
# Sequence of Multidrug resistance-associated protein 1 (P33527 whole entry): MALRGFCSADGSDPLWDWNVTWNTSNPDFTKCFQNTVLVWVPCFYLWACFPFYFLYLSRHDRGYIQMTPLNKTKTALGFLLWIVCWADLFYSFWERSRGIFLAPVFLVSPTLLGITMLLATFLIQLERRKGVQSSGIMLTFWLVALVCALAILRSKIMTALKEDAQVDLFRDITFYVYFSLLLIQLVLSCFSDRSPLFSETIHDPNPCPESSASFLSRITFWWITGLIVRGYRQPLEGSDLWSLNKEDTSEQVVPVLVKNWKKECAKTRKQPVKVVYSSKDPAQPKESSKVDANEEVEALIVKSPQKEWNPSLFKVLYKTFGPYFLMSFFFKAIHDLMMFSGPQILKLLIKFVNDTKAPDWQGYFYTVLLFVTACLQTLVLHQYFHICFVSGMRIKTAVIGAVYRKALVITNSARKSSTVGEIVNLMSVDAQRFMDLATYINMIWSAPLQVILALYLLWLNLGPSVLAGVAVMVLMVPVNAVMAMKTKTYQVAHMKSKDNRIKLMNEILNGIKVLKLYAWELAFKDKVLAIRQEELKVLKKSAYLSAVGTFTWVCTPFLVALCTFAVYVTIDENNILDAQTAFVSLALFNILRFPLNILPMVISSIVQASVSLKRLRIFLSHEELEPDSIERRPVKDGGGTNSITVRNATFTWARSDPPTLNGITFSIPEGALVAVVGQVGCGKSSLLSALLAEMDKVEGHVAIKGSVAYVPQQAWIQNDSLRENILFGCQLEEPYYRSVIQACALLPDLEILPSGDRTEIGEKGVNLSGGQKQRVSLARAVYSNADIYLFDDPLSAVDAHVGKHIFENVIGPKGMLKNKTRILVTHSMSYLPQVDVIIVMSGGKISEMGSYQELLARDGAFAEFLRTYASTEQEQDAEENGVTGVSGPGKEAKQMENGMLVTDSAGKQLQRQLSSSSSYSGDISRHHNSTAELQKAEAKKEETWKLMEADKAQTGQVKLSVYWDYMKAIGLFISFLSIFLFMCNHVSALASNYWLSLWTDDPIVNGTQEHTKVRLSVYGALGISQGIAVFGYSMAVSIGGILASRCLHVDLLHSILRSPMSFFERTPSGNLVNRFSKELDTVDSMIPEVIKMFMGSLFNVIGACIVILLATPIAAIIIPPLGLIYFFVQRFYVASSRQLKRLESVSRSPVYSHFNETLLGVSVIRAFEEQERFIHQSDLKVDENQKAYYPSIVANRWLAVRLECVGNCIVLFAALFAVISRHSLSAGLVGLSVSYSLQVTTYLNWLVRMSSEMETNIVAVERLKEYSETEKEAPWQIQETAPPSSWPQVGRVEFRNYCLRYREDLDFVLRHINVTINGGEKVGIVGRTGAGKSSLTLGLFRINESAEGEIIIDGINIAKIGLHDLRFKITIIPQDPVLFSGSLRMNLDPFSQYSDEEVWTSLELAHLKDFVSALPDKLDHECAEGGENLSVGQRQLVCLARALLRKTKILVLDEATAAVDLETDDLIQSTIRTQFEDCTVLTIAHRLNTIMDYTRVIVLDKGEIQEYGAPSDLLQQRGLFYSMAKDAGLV
# Sequence of ATP-dependent translocase ABCB1 (P08183 whole entry): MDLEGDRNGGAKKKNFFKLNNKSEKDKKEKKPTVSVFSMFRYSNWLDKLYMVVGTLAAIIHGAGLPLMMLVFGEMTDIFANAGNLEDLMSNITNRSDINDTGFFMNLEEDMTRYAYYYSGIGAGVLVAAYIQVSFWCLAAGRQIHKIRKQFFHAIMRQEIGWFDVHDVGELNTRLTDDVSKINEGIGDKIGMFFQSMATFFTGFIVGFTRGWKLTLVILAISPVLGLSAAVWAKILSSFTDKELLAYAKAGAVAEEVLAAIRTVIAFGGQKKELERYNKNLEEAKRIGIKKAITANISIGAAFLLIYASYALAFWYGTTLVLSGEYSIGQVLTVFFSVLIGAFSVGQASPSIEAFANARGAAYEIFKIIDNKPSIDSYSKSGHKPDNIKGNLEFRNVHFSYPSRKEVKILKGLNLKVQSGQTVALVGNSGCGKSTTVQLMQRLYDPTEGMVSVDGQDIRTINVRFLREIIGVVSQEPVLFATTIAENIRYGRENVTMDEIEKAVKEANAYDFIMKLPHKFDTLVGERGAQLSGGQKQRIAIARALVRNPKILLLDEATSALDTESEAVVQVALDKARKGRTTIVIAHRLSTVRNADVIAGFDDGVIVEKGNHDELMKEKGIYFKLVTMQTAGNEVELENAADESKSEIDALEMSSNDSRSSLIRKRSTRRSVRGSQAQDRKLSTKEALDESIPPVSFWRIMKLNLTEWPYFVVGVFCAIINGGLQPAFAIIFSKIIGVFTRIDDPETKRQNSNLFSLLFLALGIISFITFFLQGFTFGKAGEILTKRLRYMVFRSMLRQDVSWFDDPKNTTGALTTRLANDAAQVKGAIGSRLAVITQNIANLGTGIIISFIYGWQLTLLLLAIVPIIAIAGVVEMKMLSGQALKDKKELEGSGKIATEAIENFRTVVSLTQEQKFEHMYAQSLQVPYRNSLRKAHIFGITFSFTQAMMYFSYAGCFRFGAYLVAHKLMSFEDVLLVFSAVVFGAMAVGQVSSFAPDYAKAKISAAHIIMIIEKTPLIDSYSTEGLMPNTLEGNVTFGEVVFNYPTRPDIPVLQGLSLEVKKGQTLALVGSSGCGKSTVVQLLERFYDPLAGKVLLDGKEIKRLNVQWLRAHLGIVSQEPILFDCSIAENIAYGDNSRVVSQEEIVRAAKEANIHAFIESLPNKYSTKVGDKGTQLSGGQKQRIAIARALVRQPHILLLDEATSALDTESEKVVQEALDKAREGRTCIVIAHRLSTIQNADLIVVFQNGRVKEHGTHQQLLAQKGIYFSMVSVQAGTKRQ
compound,measurement,setting,value
COc1cc(O)c(C(=O)/C=C/c2ccc(OC)c(OC)c2)c(OC)c1,inhibition (INH),[1],Active
same,Activity,[2],Active
same,IC50,[3],530 nM
same,Activity,[4],Active
same,inhibition (INH),[5],Not Active
same,IC50,[6],750 nM
same,Activity,[7],Active
